Reference: publication PMC4383680 (Nature, 2015)
Entries after “also recorded” stand apart in the source; their conditions may differ. No end group written: not given here.

Experiments:
[1] = tested on: D1 dopamine receptor in PVN neurons; test: D1 receptor mediated depolarization of PVN neurons; format: cell-based, mouse; conditions: 5 μM SKF83822
Summary of the method: (§1)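 Mouse hypothalamic slices, 200 μm, cut at 44–49° from horizontal in oxygenated near-freezing aCSF and transferred to oxygenated ACSF at 31 °C. PVN neurons recorded in whole cell mode. Cells accepted only with holding current ≤30 pA at −70 mV, large rebound spikes, ability to fire, and no blebbing or visible nucleus.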

PVN MC4R neurons [2] = test: Current clamp membrane potential of PVN MC4R neurons, hypothalamic slices; format: cell-based, mouse; conditions: for amplitude of α-MSH depolarization at higher concentration of salt: BaCl2 >1 mM, CsCl >2.5 mM; for effect of BaCl2 or CsCl on α-MSH induced depolarization: external, various concentrations
Summary of the method: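 MC4R-GFP mouse hypothalamic slices, 200 μm, cut at 44–49° to horizontal in near-freezing oxygenated aCSF and kept in oxygenated ACSF at 31 °C. α-MSH (250 nM) bath-applied. Continuous current clamp with membrane potential held at −55 to −60 mV to prevent spontaneous firing. Potential averaged over 3 min before peptide versus a 3 min window 7–11 min after. Zero-ATP internal at pH 7.2, 298 mosmol/kg.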

[3] = tested on: μ-opioid receptor in PVN MC4R neurons; test: μ-opioid; format: cell-based, mouse; conditions: DAMGO 10 μM; for effect on DAMGO response: GTPγS 1.5 mM or gallein 25 μM
Summary of the method: as §1

[4] = tested on: inward rectifying K+ (Kir) channels; conditions: at concentrations that block other Kir channels; ref [12]; cited from earlier work
MC4R [5] = molecular target: T1, MC4R (Homo sapiens, UniProt P32245); test: Intracellular cAMP / MC4R coupling to Gαs; format: cell-based; conditions: Fig. 4a
[6] = molecular target: MC4R + Kir7.1 (M125R) in HEK293 cells (Homo sapiens, UniProt P32245); format: cell-based
MC4R [7] = molecular target: T1, MC4R; test: β-arrestin recruitment; format: cell-based; conditions: increasing concentrations, PathHunter, 90 min, 37 °C
MC4R - Gαi = test: Coupling of MC4R to Gαi; format: cell-based; conditions: Extended Data Fig. 6a–c
PVN MC4R neurons [8] = test: Firing frequency of PVN MC4R neurons; format: cell-based, mouse
Summary of the method: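 Slices from MC4R-GFP mice, 200 μm, cut at 44–49°, held in oxygenated ACSF at 31 °C. AgRP applied to the bath. Cells held around −50 mV so they fire spontaneously. Firing frequency counted for 3 min before peptide and for 3 min at 7–11 min after, then compared.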

PVN MC4R neurons [9] = test: Voltage clamp; format: cell-based, mouse
[10] = molecular target: 3HA-MC4R (melanocortin-4 receptor) (human) (UniProt P32245)
Chain of 3HA-MC4R (melanocortin-4 receptor) (human) (P32245 whole entry): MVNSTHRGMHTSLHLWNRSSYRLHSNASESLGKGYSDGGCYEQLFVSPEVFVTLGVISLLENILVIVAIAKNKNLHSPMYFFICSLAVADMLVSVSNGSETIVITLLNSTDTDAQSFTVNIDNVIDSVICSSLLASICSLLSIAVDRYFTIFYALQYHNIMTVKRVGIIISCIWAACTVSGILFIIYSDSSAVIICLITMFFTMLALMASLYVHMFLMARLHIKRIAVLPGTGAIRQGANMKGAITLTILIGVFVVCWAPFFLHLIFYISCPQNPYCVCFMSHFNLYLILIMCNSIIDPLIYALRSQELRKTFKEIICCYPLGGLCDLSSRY

T1 sequence (P32245 whole entry): as above
Chain of MC4R + Kir7.1 (M125R) in HEK293 cells (P32245 whole entry, stated change not applied): as the sequence (P32245 whole entry) above

C=CCN1CCc2c(cc(O)c(O)c2Cl)C(c2cccc(C)c2)C1 (stereo not shown) [SKF83822]
depolarization of PVN neurons by D1 agonist [1]: causes depolarization of PVN neurons; also recorded: depolarized PVN neurons

Cc1ccc(OCC(O)Cn2c(=N)n(Cc3ccccc3)c3ccccc32)cc1 (stereo not shown) [VU573]
inhibition of depolarizing effect of α-MSH (PVN MC4R neurons [2]; 15 μM VU573, 250 nM α-MSH): ~ 80%

DAMGO
effect of DAMGO on membrane potential [3]: hyperpolarization

O=C1OC2(c3ccccc31)c1ccc(O)c(O)c1Oc1c2ccc(O)c1O [gallein]
effect on α-MSH induced firing or depolarization (PVN MC4R neurons [2]; gallein 25 μM, Gβγ blocker): ineffective in blocking neuronal firing or depolarization; also recorded: fails to inhibit α-MSH induced depolarization | effect on DAMGO response [3]: blocks the effects of DAMGO

[Cl-].[Cs+] [CsCl]
amplitude of α-MSH depolarization at higher concentration of salt (PVN MC4R neurons [2]): increased amplitude | effect of BaCl2 or CsCl on α-MSH induced depolarization (PVN MC4R neurons [2]; current clamp): not blocked in higher concentrations; also recorded: persisted | sensitivity of Kir7.1 to external salt [4]: resistant

Nc1ncnc2c1ncn2C1CCCO1 (stereo not shown) [SQ22536]
effect on α-MSH induced depolarization (PVN MC4R neurons [2]; SQ22536 25 μM, adenylyl cyclase inhibition): fails to block depolarizing effects of α-MSH; also recorded: failed to block α-MSH induced depolarization

Nc1nc2c(ncn2[C@@H]2O[C@H](COP(=O)(O)OP(=O)(O)OP(O)(O)=S)[C@@H](O)[C@H]2O)c(=O)[nH]1 [GTPγS]
effect on α-MSH induced firing or depolarization (PVN MC4R neurons [2]; GTPγS 1.5 mM, whole cell): ineffective in blocking neuronal firing or depolarization; also recorded: fails to block the depolarization induced by α-MSH | effect on DAMGO response [3]: does block the hyperpolarization induced by μ-opioid agonist

Nc1nc2c(ncn2[C@@H]2O[C@H](COP(=O)(O)OP(O)(O)=S)[C@@H](O)[C@H]2O)c(=O)[nH]1 [GDPβS]
effect on α-MSH induced depolarization (PVN MC4R neurons [2]; 5 mM GDPβS, intrapipette): fails to block the α-MSH – induced depolarization; also recorded: failed to block α-MSH induced depolarization of PVN MC4R neurons | effect on D1 (SKF83822) mediated depolarization ([1]; 5 mM GDPβS intrapipette): blocks the depolarization and firing activity induced by SKF83822; also recorded: blocked D1 mediated depolarization

[Ba+2].[Cl-].[Cl-] [BaCl2]
amplitude of α-MSH depolarization at higher concentration of salt (PVN MC4R neurons [2]): increased amplitude | effect of BaCl2 or CsCl on α-MSH induced depolarization (PVN MC4R neurons [2]; current clamp): not blocked in higher concentrations; also recorded: persisted | sensitivity of Kir7.1 to external salt [4]: resistant

miniAgRP: AgRP analogue, AgRP87-120 (87-122); synthesized, purified and folded by authors (CVRLHESCLGQQVPCCDPCATCYCRFFNAFCYCR; ends and bridges not checked; also: folded, disulfide pairing not given here; UniProt O00253 87-120, looked up, fragment)
potency in inhibition of MC4R coupling to Gαs (MC4R [5]): retains normal affinity for MC4R, and potency in inhibition of MC4R coupling to Gαs | coupling of MC4R to Kir7.1 ([6]; Fig. 4b): lost its ability to couple MC4R to Kir7.1

CSCC[C@@H]1NC(=O)[C@H](C)NC(=O)[C@H]([C@@H](C)O)NC(=O)CNC(=O)[C@H](CC(C)C)NC(=O)[C@H](CCCCN)NC(=O)[C@H](CCCNC(=N)N)NC(=O)[C@@H]2CSSC[C@@H]3NC(=O)[C@@H]4CCCN4C(=O)[C@H](C(C)C)NC(=O)[C@H](CCC(N)=O)NC(=O)[C@H](CCC(N)=O)NC(=O)CNC(=O)[C@H](CC(C)C)NC(=O)[C@@H]4CSSC[C@H](NC(=O)[C@H]([C@@H](C)O)NC(=O)[C@H](C)NC(=O)[C@H](CSSC[C@@H](C(=O)N[C@@H](CO)C(=O)N[C@@H](CCCNC(=N)N)C(=O)N[C@H](C(=O)O)[C@@H](C)O)NC(=O)[C@@H]5CCCN5C(=O)[C@H](CC(N)=O)NC1=O)NC(=O)[C@@H]1CCCN1C(=O)[C@H](CC(=O)O)NC(=O)[C@H](CSSC[C@H](NC(=O)[C@H](CCCNC(=N)N)NC(=O)[C@H](CCCNC(=N)N)NC(=O)[C@H](CO)NC(=O)[C@@H](N)CO)C(=O)N[C@@H](C(C)C)C(=O)N[C@@H](CCCNC(=N)N)C(=O)N[C@@H](CC(C)C)C(=O)N[C@@H](Cc1c[nH]cn1)C(=O)N[C@@H](CCC(=O)O)C(=O)N[C@@H](CO)C(=O)N4)NC3=O)C(=O)N[C@@H](Cc1ccc(O)cc1)C(=O)N[C@H]1CSSC[C@H](NC(=O)[C@H](Cc3ccccc3)NC(=O)[C@H](C)NC(=O)[C@H](CC(N)=O)NC(=O)[C@H](Cc3ccccc3)NC(=O)[C@H](Cc3ccccc3)NC(=O)[C@H](CCCNC(=N)N)NC1=O)C(=O)N[C@@H](Cc1ccc(O)cc1)C(=O)N2 [AgRP, Agouti-related protein]
β-arrestin recruitment (MC4R [7]): did not appear to; also recorded: without any effect | membrane potential response (PVN MC4R neurons [2]; 100 nM AgRP, bath application, current clamp, **p<0.01): hyperpolarized PVN MC4R neurons; also recorded: hyperpolarizing response | coupling to Gαi (MC4R - Gαi): did not appear to couple the MC4R to the cAMP inhibitory G protein, Gαi | effect on firing activity (PVN MC4R neurons [8]; AgRP, cells held around −50 mV): inhibiting their firing activity | duration of increase of Tl+ flux ([6]; low dose AgRP 1 nM, data not shown): up to 24 h | effect on K+ current of PVN MC4R neurons (PVN MC4R neurons [9]): generates hyperpolarizing current by opening of inward rectifying K^+ channels; also recorded: increases the density of an inward rectifying K^+ current | reversal potential of AgRP-activated current (PVN MC4R neurons [9]; AgRP 50 nM, 20 mM external K+): −46.7 +/− 3.0 mV | increase of membrane conductance (PVN MC4R neurons [9]; AgRP 50 nM, 20 mM external K+, n=6): 75%

CCCCCCCC(=O)OC[C@H](COP(=O)(O)O[C@@H]1[C@H](O)[C@H](O)[C@@H](OP(=O)(O)O)[C@H](OP(=O)(O)O)[C@H]1O)OC(=O)CCCCCCC [PI(4,5)P2 diC8]
effect on α-MSH induced depolarization (PVN MC4R neurons [2]; 100 μM PI(4,5)P2 diC8 in zero ATP internal solution): significantly increased the amplitude of the α-MSH induced depolarization; also recorded: potentiated the α-MSH-induced response

miniAgRP (AgRP 87-120) (from UniProt O00253 87-120) (peptide)
stimulation of Kir7.1 activity, potency [10]: 1.7e-07

N#CC(=C(/N)Sc1ccccc1N)/C(C#N)=C(/N)Sc1ccccc1N [U0126]
effect on α-MSH induced increase in firing frequency (PVN MC4R neurons [8]; U0126 1 μM, whole cell): ineffective in blocking neuronal firing or depolarization; also recorded: fails to block α-MSH -induced increase in firing frequency

O=[N+]([O-])c1ccc(CN2CCOCCOCCN(Cc3ccc([N+](=O)[O-])cc3)CCOCC2)cc1 [VU590]
effect of Kir blocker on α-MSH induced depolarization (PVN MC4R neurons [2]; 250 nM α-MSH, blocker concentration not given): blocked

B1: wtAgRP (83-132) (domain or fragment)
chain: SSRRCVRLHESCLGQQVPCCDPCATCYCRFFNAFCYCRKLGTAMNPCSRT
modifications: ends and bridges not checked; cysteine pairing not given here
stimulation of Kir7.1 activity, potency [10]: 3.6e-09
